Data on 167 variants can be found in the RNAGym collection of RNA variant scans (doi:10.1126/science.aae0568).

This sample holds only a part of the variants without activity.

B1: tRNA (parent)
chain: GUUCCGUUGGCGUAAUGGUAACGCGUCUCCCUCCUAAGGAGAAGACUGCGGGUUCGAGUCCCGUACGGAACG

The series covers variants of B1. Description: yeast fitness relative to wild type (ratio to wild type); higher = fitter; tRNA-Arg(CCU), competitive growth, 37 C, YPD. In a few lines:
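Genotype frequency changes were the basis for Darwinian fitness relative to wild type. The frequencies came from 100-nucleotide paired-end sequencing of gene amplicons from the start population and each end population of pooled yeast strains with tRNA-Arg(CCU) gene variants at the native locus. Competition ran in YPD at 37°C for 24 hours in six replicates, genotypes needed ≥ 100 starting reads, and estimates < 0.5 were set to 0.5.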
On to U16C G48C A57C, for which the yeast fitness was at most 0.5.
The value for U16C G48C was 0.894; that for U16C U26A G38C was at most 0.5; that for U16G G44C was 0.912.
On to U16G G17C A43U G52C, for which the yeast fitness is at most 0.5.
Turning to U16G G48A, the yeast fitness stood at 0.903.
In the case of G17A A20G U53A it was at most 0.5; in that of U16G C27G, 0.639; in that of U16G C61U C66G, 0.569.
In the case of G17A A21G U26C C62U, the yeast fitness is at most 0.5.
Take U16G C29G G58A: the yeast fitness was 0.59.
In the case of G17A A20C G44C it was 0.617; in that of G17A C22A C31A C33A C49A, 0.573.
In the case of U16G C62U it was 0.853; in that of U16C G67C, 0.861; in that of U16G A36U, 0.589.
The value for U16G C31G G48C A57U was at most 0.5.
In the case of U16G C29U, the yeast fitness came out at 0.806.
The value for G17A C22A U35C A45C C46U was 0.537; that for U16C G56A G68A was 0.69.
Consider U16G A42U, for which the yeast fitness came to 0.994.
The value for G17A A42C A70C was 0.688; that for U16G C22G A37G A43G G68A was at most 0.5; that for U16G C60G was 0.658.
In the case of G17A C22G C27A A45U G56C G63C G67C it was at most 0.5; in that of U16G C62U A70C, 0.565.
In the case of G17A A42G G50A it was at most 0.5; in that of U16G C22G U47G, 0.557; in that of G17A A45U G52A A70U, 0.535.
As to U16G U32C, the yeast fitness worked out at 0.915.
As for G17A A37U U47A G68C, the yeast fitness is 0.645.
Turning to U16G G23C U35C, the yeast fitness came to 0.655.
Turning to U16G G39C A42U U54C C55G U64A, the yeast fitness is at most 0.5.
For the variant U16G A37U A45C, the yeast fitness is at most 0.5.
Turning to U16G G44A C62U, the yeast fitness worked out at 0.652.
As for U16G G51A, the yeast fitness is 0.783.
Take G17A A45U G52A: the yeast fitness was at most 0.5.
The value for U16C G68A was 0.767.
In the case of U16C G68C it was 0.834; in that of G17A A36G C66U, 0.65.
Turning to U16G U19G C29G G50C C66U, the yeast fitness is at most 0.5.
The value for G17A C22U A45G C46U A69U was 0.603; that for U16C U53A was 0.611; that for G17A A20G C34U C55G was at most 0.5.
In the case of U16G A40G it was 0.935; in that of G17A A40U G52A C60U G63C, at most 0.5.
In the case of G17A A20G C27G A36C U47A G68A it was at most 0.5; in that of G17A C22U C27A C30G C49A, at most 0.5; in that of G17A A21G C49U C60A G63A, 0.529.
Consider U16G U32G C46U C49U, for which the yeast fitness is at most 0.5.
In the case of U16G C29U C55G it was at most 0.5.
The value for G17A C22A G25A was 0.501; that for U16G C61U A69C was 0.644; that for G17A A45G A65U was 0.559.
In the case of G17A A20G C30A it was 0.628; in that of U16G G23C U35C G63A, at most 0.5.
For the variant U16G A20C G41A C55U, the yeast fitness is at most 0.5.
In the case of G17A A36U C46U, the yeast fitness is at most 0.5.
The value for U16C U19A U47A C61A was 0.792; that for U16G A37G G51C C62G was at most 0.5.
For G17A C22A A36G A45C C46U, the yeast fitness is at most 0.5.
On to G17A A45G, for which the yeast fitness came out at 0.875.
The value for U16G G51C A65C was 0.635; that for U16G C34U A40G A43G C62A A69C was at most 0.5.
U16C G44A C49U U54C G56C: the yeast fitness was at most 0.5.
The value for U16G A20U G38A G67A A69U was at most 0.5.
For the variant U16C U47A G52A, the yeast fitness is at most 0.5.
For U16C G63A, the yeast fitness was determined as 0.884.
G17A A69C A70C: the yeast fitness stood at 0.588.
As to U16G C30U A65U, the yeast fitness is at most 0.5.
The value for U16C U19A C29U was 0.615; that for G17A A42G U64A was 0.58.
Regarding U16G C22U G25A, the yeast fitness is at most 0.5.
With U16G C24U U28C A36C U59C A65C, the yeast fitness is at most 0.5.
The value for G17A A20G G25C C34U C46G G63A A65C was 0.561.
In the case of G17A C22A A45C G67C it was at most 0.5; in that of U16G C29U C31A A57C G67C, at most 0.5; in that of U16C U35C A57C, 0.532.
The value for U16C U26C G58A was 1.11.
In the case of U16G A65U, the yeast fitness came to 0.876.
Turning to U16G C22G U32C, the yeast fitness came to 0.767.
The value for U16G C49U G56C was at most 0.5; that for U16C U28C C55U A57C G58A was at most 0.5.
The value for U16G A45U U54C U64A was at most 0.5.
Turning to U16G G38A U54C A65U, the yeast fitness is at most 0.5.
The value for U16C G50A was 0.799; that for G17A A65U was 0.805.
Regarding U16G G18C U59A A65U C66A, the yeast fitness is at most 0.5.
In the case of G17A A20G G41A it was 0.593; in that of U16C U26A G38C U47A C49A, at most 0.5.
In the case of U16C U35C it was 0.609.
For the variant U16G U28A A42U U54A, the yeast fitness was at most 0.5.
The value for G17A A37C A69C was 0.648; that for U16G A42G G48A was at most 0.5; that for U16C U28C G52C was at most 0.5.
Regarding U16G G52A, the yeast fitness was determined as 0.668.
In the case of G17A A20C C24U it was 0.562.
On to U16C G52A G56C, for which the yeast fitness was at most 0.5.
Regarding U16C G51A A65U A70G, the yeast fitness was at most 0.5.
As for G17A A20G U28A U35A A70C, the yeast fitness was at most 0.5.
U16C U59A C62A G67C: the yeast fitness was at most 0.5.
In the case of U16C U26C A40C A43G G44A it was at most 0.5.
As for U16C U35G G48C C66U, the yeast fitness is at most 0.5.
As to U16G G25C C46U G50A, the yeast fitness is 0.581.
The value for U16G C46U A65C was 1.13.
Regarding G17A A42U U59C, the yeast fitness is at most 0.5.
The value for U16G C49U G63A was 0.994; that for G17A A20C G25A was 0.506; that for U16G G67U was 0.774.
In the case of U16G U26A C34U G50A it was 0.552.
In the case of G17A A57U, the yeast fitness was 0.644.
Consider U16G A45U, for which the yeast fitness was 0.969.
In the case of U16G A45G it was 1.
The value for U16G C31G C61A C66U was at most 0.5; that for U16G G56C was at most 0.5; that for G17A A37C G52A G56A G63C was at most 0.5.
U16C U28C A37C G56A U59C: the yeast fitness was at most 0.5.
For G17A A21C C29G A70U, the yeast fitness is at most 0.5.
As for U16C U32C G39C, the yeast fitness is at most 0.5.
The value for U16C U26A A43U C62U was at most 0.5.
In the case of U16G C30A G51C G56C C62G it was 0.65.
The value for U16G C22G A65U was 0.722.
Turning to U16G A43U G50C, the yeast fitness was 0.576.
The value for U16G C34G A42G C49G U64A was at most 0.5; that for U16G G63A was 0.937; that for G17A A37C G58A was 0.551.
In the case of G17A A20G A36C A37C U53G A70C, the yeast fitness was at most 0.5.
As to G17A A70U, the yeast fitness came to 0.864.
In the case of U16C G44C C66U it was at most 0.5; in that of U16G C22U C62U, 0.645.
Regarding U16G G18C A21U, the yeast fitness amounted to 0.59.
Consider U16G C33U G44C, for which the yeast fitness is at most 0.5.
U16G G39A A45C C61A A69U: the yeast fitness is at most 0.5.
On to U16G G18C U59A A65U, for which the yeast fitness came to 0.687.
The value for G17A A21G U26C C66A was at most 0.5; that for U16G C22A A57G was at most 0.5.
Turning to U16C U47A C49A C62U, the yeast fitness was determined as 0.778.
Consider U16C G51A A65U, for which the yeast fitness was determined as 0.572.
For U16G C46U U53C A69C, the yeast fitness came out at 0.711.
As for U16G U47A U54A A57U U64A A69U, the yeast fitness came out at 0.678.
The value for U16C U47C was 0.899.
Turning to U16C U32G C34G U53A G63C, the yeast fitness was at most 0.5.
In the case of U16G A21G C30U A37C it was at most 0.5; in that of U16C U26A, 0.973.
Regarding U16C U26C, the yeast fitness is 0.884.
Regarding U16G A21G C31U, the yeast fitness is 0.985.
In the case of U16C U54A it was 0.685; in that of U16C U59C G67A, at most 0.5.
The value for U16G G23A A40U was at most 0.5; that for U16G C61U was 0.75.
In the case of U16G G25A U28G C34U G63C it was at most 0.5; in that of G17A A40C, 0.668; in that of U16G C31A C60A G67A, 0.678.
For the variant G17A C22G C27A A36G, the yeast fitness was at most 0.5.
For U16G G68A, the yeast fitness came out at 0.967.
In the case of U16C U26A G67C, the yeast fitness was 0.657.
In the case of U16C U32G G56C G68A it was at most 0.5; in that of G17A A21C, 0.67; in that of G17A C22U A37U U47A G68C, at most 0.5.
In the case of G17A A20C G25A C66A G68C it was at most 0.5; in that of U16C U54A C66U, at most 0.5.
As to U16G C46A G56C A70G, the yeast fitness is at most 0.5.
Turning to G17A A43G A45G C62G, the yeast fitness was at most 0.5.
The value for U16G A21U A40C G58C A65C C66G was 0.515; that for G17A A37G was 0.606; that for U16G A20U was 0.642.
With U16G C24U U28C A36C A65C, the yeast fitness came out at 0.58.
